The source made the active and inactive calls. No cut-off for these calls is given here.
How the values were obtained:
[1] = biological target: T1, Non-receptor tyrosine-protein kinase TYK2 (Homo sapiens, UniProt P29597); experiment: Inhibition of Tyk2 (unknown origin) using 25 uM of ATP and Tyr3 peptide by Z'-LYTE kinase assay
[2] = biological target: T2, Tyrosine-protein kinase JAK3 (Homo sapiens, UniProt P52333); experiment: Inhibition of JAK3 (unknown origin) using 16 uM of ATP and Tyr6 peptide by Z'-LYTE kinase assay
T2 sequence (P52333 whole entry): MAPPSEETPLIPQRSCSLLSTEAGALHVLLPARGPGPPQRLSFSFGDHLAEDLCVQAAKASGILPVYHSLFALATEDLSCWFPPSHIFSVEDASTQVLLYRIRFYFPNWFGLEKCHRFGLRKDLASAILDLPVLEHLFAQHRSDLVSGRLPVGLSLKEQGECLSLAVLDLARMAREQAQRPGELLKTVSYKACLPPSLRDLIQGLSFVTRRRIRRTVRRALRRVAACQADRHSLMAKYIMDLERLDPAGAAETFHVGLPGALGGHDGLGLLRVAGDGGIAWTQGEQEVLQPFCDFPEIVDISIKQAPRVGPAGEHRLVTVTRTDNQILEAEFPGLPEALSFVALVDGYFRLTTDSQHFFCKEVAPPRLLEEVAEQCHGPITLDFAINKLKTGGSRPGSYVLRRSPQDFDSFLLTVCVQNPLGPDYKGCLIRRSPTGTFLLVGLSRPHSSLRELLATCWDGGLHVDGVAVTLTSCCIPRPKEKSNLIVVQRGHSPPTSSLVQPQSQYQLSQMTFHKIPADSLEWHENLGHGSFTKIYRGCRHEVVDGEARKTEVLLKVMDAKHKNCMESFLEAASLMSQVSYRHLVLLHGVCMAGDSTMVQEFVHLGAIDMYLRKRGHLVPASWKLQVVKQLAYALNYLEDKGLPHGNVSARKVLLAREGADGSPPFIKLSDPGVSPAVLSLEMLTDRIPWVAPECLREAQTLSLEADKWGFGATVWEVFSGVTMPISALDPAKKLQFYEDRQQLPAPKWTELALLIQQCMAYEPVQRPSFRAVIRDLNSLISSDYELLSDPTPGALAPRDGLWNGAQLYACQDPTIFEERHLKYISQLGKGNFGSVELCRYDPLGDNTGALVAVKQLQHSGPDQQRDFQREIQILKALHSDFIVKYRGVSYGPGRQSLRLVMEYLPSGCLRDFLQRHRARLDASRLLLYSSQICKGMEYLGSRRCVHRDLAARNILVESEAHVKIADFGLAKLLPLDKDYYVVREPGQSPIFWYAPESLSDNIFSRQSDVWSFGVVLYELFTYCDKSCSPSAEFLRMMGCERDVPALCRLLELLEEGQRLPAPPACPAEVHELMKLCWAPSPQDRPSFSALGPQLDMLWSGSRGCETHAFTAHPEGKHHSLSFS

[3] = biological target: T3, Tyrosine-protein kinase JAK2 (Homo sapiens, UniProt O60674); experiment: Inhibition of JAK2 (unknown origin) using 35 uM of ATP and Tyr6 peptide by Z'-LYTE kinase assay
[4] = biological target: T4, Tyrosine-protein kinase JAK1 (Homo sapiens, UniProt P23458); experiment: Inhibition of JAK1 (unknown origin) using 87 uM of ATP and Tyr6 peptide by Z'-LYTE kinase assay
Homo sapiens [5] = species on record: Homo sapiens; experiment: Selectivity ratio of IC50 for JAK2 (unknown origin) using 35 uM of ATP and Tyr6 peptide to IC50 for JAK1 (unknown origin) using 87 uM of ATP and Tyr6 peptide
In short: (§1)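 JAK1 selectivity taken as IC50 against JAK2 or JAK3 divided by IC50 against JAK1. […] IC50s are means ± SD of three independent experiments.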

Homo sapiens [6] = species on record: Homo sapiens; experiment: Selectivity ratio of IC50 for JAK3 (unknown origin) using 16 uM of ATP and Tyr6 peptide to IC50 for JAK1 (unknown origin) using 87 uM of ATP and Tyr6 peptide; in short: as §1
Homo sapiens [7] = species on record: Homo sapiens; experiment: Selectivity ratio of IC50 for JAK2 (unknown origin) to IC50 for JAK1 (unknown origin) by cell based assay
[8] = Plasma clearance in Sprague-Dawley rat at 5 mg/kg, iv; type: ADME, organism-based
In short: (§2)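 Rats dosed intravenously. Steady-state volume of distribution, systemic plasma clearance and plasma half-life derived from plasma concentration data.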

[9] = biological target: T4, Tyrosine-protein kinase JAK1; settings: A-431, 0.001 to 10 uM
[10] = biological target: T3, Tyrosine-protein kinase JAK2; experiment: Inhibition of JAK2 in human A431 cells assessed as erythropoietin-induced STAT5 phosphorylation at 0.001 to 10 uM after 2 hrs by ELISA; type: cell-based; settings: A-431
[11] = Volume of distribution at steady state in Sprague-Dawley rat at 5 mg/kg, iv; type: ADME, organism-based; settings: in vivo, read-out: Vdss; in short: as §2
[12] = biological target: T3, Tyrosine-protein kinase JAK2; experiment: Inhibition of JAK2 (unknown origin) using 1 mM of ATP and Tyr6 peptide by Z'-LYTE kinase assay
[13] = Permeability of the compound by PAMPA; type: physicochemical; settings: read-out: permeability
[14] = Half life in Sprague-Dawley rat at 5 mg/kg, iv; type: ADME, organism-based; settings: in vivo; in short: as §2
[15] = Oral bioavailability in Sprague-Dawley rat at 10 mg/kg; type: ADME, organism-based; settings: in vivo
[16] = biological target: T2, Tyrosine-protein kinase JAK3; experiment: Inhibition of JAK3 (unknown origin) using 1 mM of ATP and Tyr6 peptide by Z'-LYTE kinase assay
[17] = biological target: T1, Non-receptor tyrosine-protein kinase TYK2; experiment: Inhibition of Tyk2 (unknown origin) using 1 mM of ATP and Tyr3 peptide by Z'-LYTE kinase assay
[18] = biological target: T4, Tyrosine-protein kinase JAK1; experiment: Inhibition of JAK1 (unknown origin) using 1 mM of ATP and Tyr6 peptide by Z'-LYTE kinase assay
[19] = biological target: T3, Tyrosine-protein kinase JAK2; experiment: Inhibition of JAK2 (unknown origin)

T3 sequence (O60674 whole entry): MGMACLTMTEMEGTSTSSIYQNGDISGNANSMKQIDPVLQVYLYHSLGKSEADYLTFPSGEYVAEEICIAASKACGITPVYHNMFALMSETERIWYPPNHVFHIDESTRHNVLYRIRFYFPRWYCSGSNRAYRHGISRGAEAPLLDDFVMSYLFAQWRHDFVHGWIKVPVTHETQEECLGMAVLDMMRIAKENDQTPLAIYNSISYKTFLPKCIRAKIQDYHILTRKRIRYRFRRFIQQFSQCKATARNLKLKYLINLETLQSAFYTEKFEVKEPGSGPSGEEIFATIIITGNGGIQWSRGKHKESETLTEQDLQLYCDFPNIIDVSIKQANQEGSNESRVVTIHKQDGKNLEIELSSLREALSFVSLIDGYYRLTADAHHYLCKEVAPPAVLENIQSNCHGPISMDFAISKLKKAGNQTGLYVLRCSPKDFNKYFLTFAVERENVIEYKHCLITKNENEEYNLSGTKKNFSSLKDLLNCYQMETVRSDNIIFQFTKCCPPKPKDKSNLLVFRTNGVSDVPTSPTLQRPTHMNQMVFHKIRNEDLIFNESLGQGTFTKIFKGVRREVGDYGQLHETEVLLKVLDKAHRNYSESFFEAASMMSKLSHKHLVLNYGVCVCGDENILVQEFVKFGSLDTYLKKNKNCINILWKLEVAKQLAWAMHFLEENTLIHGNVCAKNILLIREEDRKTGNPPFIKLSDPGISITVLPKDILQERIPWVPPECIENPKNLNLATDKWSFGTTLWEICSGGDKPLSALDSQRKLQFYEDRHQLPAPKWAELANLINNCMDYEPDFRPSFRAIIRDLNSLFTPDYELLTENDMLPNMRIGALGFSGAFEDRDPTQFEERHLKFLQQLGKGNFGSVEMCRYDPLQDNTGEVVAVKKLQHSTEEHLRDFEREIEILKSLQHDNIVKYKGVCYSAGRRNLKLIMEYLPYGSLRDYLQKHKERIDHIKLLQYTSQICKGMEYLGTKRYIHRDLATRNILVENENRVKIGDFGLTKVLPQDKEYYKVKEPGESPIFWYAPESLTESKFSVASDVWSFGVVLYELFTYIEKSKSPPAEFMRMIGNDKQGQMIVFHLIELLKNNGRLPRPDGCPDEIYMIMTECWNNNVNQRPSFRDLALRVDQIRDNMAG
T1 sequence (P29597 whole entry): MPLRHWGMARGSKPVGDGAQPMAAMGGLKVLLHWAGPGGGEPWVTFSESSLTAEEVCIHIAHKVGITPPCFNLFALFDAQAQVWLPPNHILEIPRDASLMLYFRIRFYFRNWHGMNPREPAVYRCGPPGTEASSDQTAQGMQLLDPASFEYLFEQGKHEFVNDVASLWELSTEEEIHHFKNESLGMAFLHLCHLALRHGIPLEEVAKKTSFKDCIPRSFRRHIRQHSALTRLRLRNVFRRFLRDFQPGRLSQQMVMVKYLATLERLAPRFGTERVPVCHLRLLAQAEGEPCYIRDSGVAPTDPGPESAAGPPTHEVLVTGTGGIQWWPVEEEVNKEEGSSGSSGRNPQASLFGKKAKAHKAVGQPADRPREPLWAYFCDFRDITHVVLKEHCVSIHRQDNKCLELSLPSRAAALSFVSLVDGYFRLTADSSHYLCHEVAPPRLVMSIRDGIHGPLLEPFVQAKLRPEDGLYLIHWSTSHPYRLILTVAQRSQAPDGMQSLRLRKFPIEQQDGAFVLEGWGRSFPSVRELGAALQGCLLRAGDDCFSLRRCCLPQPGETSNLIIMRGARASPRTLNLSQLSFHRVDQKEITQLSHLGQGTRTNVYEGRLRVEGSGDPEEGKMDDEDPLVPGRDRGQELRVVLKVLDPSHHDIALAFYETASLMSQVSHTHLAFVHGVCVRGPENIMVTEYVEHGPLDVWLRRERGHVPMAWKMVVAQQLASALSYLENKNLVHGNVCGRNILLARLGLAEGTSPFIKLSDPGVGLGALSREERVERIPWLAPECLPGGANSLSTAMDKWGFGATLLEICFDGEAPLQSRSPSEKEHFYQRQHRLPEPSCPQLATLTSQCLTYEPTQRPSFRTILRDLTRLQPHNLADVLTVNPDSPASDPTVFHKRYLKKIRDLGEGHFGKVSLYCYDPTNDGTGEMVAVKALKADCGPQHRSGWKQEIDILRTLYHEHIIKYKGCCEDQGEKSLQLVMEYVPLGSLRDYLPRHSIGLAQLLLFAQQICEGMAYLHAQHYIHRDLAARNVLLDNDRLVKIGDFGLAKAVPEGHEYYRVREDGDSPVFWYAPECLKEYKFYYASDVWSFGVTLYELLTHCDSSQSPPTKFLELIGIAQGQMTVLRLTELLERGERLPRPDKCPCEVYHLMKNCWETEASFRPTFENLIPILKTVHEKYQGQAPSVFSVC
T4 sequence (P23458 whole entry): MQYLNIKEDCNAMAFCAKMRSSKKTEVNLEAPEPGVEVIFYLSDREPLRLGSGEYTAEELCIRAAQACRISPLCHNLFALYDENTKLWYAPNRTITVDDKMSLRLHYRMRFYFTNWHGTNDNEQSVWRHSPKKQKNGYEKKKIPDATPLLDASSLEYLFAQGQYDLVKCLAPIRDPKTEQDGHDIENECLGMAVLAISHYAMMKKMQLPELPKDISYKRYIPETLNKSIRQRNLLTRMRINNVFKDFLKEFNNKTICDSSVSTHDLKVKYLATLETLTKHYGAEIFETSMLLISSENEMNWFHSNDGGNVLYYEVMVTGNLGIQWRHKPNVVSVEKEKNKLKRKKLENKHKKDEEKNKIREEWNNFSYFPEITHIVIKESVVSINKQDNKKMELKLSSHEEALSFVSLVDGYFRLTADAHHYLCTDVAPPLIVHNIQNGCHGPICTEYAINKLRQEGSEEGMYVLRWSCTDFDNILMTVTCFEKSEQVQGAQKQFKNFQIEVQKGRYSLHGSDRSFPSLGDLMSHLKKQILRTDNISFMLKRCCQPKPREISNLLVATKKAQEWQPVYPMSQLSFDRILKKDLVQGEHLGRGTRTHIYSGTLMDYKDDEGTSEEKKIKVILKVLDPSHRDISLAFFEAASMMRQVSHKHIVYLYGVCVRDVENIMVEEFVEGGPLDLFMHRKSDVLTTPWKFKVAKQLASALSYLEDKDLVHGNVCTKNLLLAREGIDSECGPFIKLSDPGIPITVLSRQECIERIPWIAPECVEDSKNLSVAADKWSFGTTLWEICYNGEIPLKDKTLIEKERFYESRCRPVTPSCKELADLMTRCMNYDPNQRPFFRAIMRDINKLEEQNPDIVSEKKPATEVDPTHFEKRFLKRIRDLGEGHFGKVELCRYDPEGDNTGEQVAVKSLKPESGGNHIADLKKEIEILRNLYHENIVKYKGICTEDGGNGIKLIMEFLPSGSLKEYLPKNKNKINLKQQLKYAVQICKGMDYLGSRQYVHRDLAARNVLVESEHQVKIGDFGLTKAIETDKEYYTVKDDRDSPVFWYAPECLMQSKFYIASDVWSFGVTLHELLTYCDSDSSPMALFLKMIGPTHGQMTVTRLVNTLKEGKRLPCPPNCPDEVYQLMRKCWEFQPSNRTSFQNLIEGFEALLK

SMILES | IC50 [1] | IC50 [2] | IC50 [3] | IC50 [4] | Ratio IC50 (Homo sapiens [5]) | Ratio IC50 (Homo sapiens [6]) | other results
NCCn1c(-c2ccncc2)nc2cc(C(N)=O)ccc21 | 5.8 µM | 10.5 µM | 13.5 µM | 32.4 µM | 0.4 | 0.3 | –
NCCn1c(-c2ccccc2)nc2cc(C(N)=O)ccc21 | 4.2 µM | 14.1 µM | 2.8 µM | 11.6 µM | 0.2 | 1 | –
Cc1ccc(-c2nc3cc(C(N)=O)ccc3n2CCN)cc1 | 3.5 µM | 2.3 µM | 2.6 µM | 3.7 µM | 0.7 | 0.6 | –
CC[C@@H]1CN(C(=O)NCC(F)(F)F)C[C@@H]1c1cnc2cnc3[nH]ccc3n12 | – | – | – | – | – | – | Ratio IC50 (Homo sapiens [7]): 74
N#Cc1ccc(-c2nc3cc(C(N)=O)ccc3n2CCN)cc1 | 2.5 µM | 1.9 µM | 2.6 µM | 2.9 µM | 0.9 | 0.7 | –
NCCn1c(-c2ccc(C(F)(F)F)cc2)nc2cc(C(N)=O)ccc21 | 3.2 µM | 2.1 µM | 4.8 µM | 9.3 µM | 0.5 | 0.2 | –
NCCc1nc2cc(C(N)=O)ccc2n1CCN | 3.1 µM | 1.5 µM | 2.9 µM | 0.1 µM | 29 | 15 | –
NCCn1c(C2CCCCC2)nc2cc(C(N)=O)ccc21 | 3.3 µM | 2.5 µM | 4.1 µM | 4.3 µM | 1 | 0.6 | –
NCCn1c(-c2ccc(O)cc2O)nc2cc(C(N)=O)ccc21 | 3.7 µM | 2.9 µM | 2.5 µM | 3.1 µM | 0.8 | 0.9 | –
NCCn1c(-c2cncnc2)nc2cc(C(N)=O)ccc21 | 2.8 µM | 2.5 µM | 1.6 µM | 3.4 µM | 0.5 | 0.7 | –
NCCCn1c(-c2ccccc2)nc2cc(C(N)=O)ccc21 | 2.7 µM | 1.8 µM | 20.5 µM | 11.3 µM | 2 | 0.2 | –
NCCn1c(C2CCNCC2)nc2cc(C(N)=O)ccc21 | 3.7 µM | 1.26 µM | 3.15 µM | 0.05 µM | 63 | 25 | clearance [8]: 6.67 mL/min/kg; inhibition [9]: inactive; inhibition [10]: inactive; Vd [11]: 0.5 L/kg; IC50 [12]: 437 µM; Papp [13]: 0.1 ×10⁻⁶ cm/s; half-life [14]: 9.1 h; bioavailability [15]: 0.7%; IC50 [16]: 232 µM; IC50 [17]: 759 µM; IC50 [18]: 5.7 µM
NCCn1c(-c2cccnc2N)nc2cc(C(N)=O)ccc21 | 4.3 µM | 1.9 µM | 4.7 µM | 8.1 µM | 0.6 | 0.2 | –
NCCn1c(-c2ccc(O)cc2)nc2cc(C(N)=O)ccc21 | 3.2 µM | 2.4 µM | 1.3 µM | 0.1 µM | 11 | 20 | –
NCCCc1nc2cc(C(N)=O)ccc2n1CCN | 2.5 µM | 1.1 µM | 1.6 µM | 2.2 µM | 0.7 | 0.5 | –
NCCCn1c(CCN)nc2cc(C(N)=O)ccc21 | 6.4 µM | 1.5 µM | 2.2 µM | 6.1 µM | 0.4 | 0.2 | –
CC(C)c1ccc(-c2nc3cc(C(N)=O)ccc3n2CCN)cc1 | 2.7 µM | 1.9 µM | 5.9 µM | 3.1 µM | 2 | 0.6 | –
CC[C@@](C)(Nc1ccnc(-c2c[nH]c3ncccc23)n1)C(=O)NCC(F)(F)F [DECERNOTINIB] | – | – | – | – | – | – | IC50 [19]: 0.013 µM

Reference: ChEMBL document CHEMBL3621116, “Benzimidazole Derivatives as Potent JAK1-Selective Inhibitors” (J Med Chem, 2015)
